ChEMBL document CHEMBL3351450 (Bioorg Med Chem, 2014)

What was measured:
Liver = assay: Intrinsic clearance in human liver S9 fraction; type: ADME, subcellular
[1] = Metabolic stability in human liver S9 fraction assessed as compound remaining at 1 uM after 15 mins by LC-MS/MS analysis; type: ADME, subcellular; details: read-out: Stability
[2] = Metabolic stability in human liver S9 fraction assessed as compound remaining at 1 uM after 5 mins by LC-MS/MS analysis; type: ADME, subcellular; details: read-out: Stability
[3] = Cmax in Sprague-Dawley rat at 30 mg/kg, po; type: ADME, organism-based; design: dose 30 mg/kg, route oral; details: in vivo
Summary of the method: (§1)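 Male SD rats, 3 per route. Oral dose given by gavage as a suspension in 0.5% Tween 80 (w/v). IV dose given via the femoral vein in DMSO/PEG-400/saline (5:65:30). Tail-vein blood drawn over 24 h and centrifuged to plasma. Parent and metabolite measured by LC–MS/MS.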

[4] = Half life in Sprague-Dawley rat at 30 mg/kg, po; type: ADME, organism-based; design: dose 30 mg/kg, route oral; details: in vivo; summary of the method: as §1
[5] = Cmax in Sprague-Dawley rat at 3 mg/kg, iv; type: ADME, organism-based; design: dose 3 mg/kg, route intravenous; details: in vivo; summary of the method: as §1
[6] = Tmax in Sprague-Dawley rat at 3 mg/kg, iv; type: ADME, organism-based; design: dose 3 mg/kg, route intravenous; details: in vivo
Summary of the method: (§2)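 Male SD rats, three per route. Oral gavage of a suspension in 0.5% Tween 80 (30 mg/kg). IV via femoral vein in DMSO/PEG-400/saline 5:65:30 (3 mg/kg). Tail-vein blood sampled over 24 h. Plasma stored at -20 °C and analysed by LC–MS/MS for parent and metabolite. Values reported as mean ± SD of three rats.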

[7] = AUC (0 to infinity) in Sprague-Dawley rat at 3 mg/kg, iv; type: ADME, organism-based; design: dose 3 mg/kg, route intravenous, time infinity; details: plasma; summary of the method: as §1
[8] = Tmax in Sprague-Dawley rat at 30 mg/kg, po; type: ADME, organism-based; design: dose 30 mg/kg, route oral; details: in vivo; summary of the method: as §2
[9] = Half life in Sprague-Dawley rat at 3 mg/kg, iv; type: ADME, organism-based; design: dose 3 mg/kg, route intravenous; details: in vivo; summary of the method: as §1
[10] = AUC (0 to infinity) in Sprague-Dawley rat at 30 mg/kg, po; type: ADME, organism-based; design: time infinity, dose 30 mg/kg, route oral; details: plasma; summary of the method: as §1
[11] = Oral bioavailability in Sprague-Dawley rat at 30 mg/kg; type: ADME, organism-based; details: in vivo; summary of the method: as §2

| Compound | CLint (Liver) | remaining at 0.25 h, 1 µM [1] | remaining at 5 min, 1 µM [2] | also measured |
| --- | --- | --- | --- | --- |
| Nc1onc(-c2ccc(F)cc2)c1-c1ccncn1 |  |  |  | Cmax [3]: 136 ng/mL; half-life [4]: 58.8 min; Cmax [5]: 744 ng/mL; Tmax [6]: 30 min; AUC(0-inf) [7]: 924 ng·h/mL; Tmax [8]: 200 min; half-life [9]: 25.7 min; AUC(0-inf) [10]: 760 ng·h/mL |
| O=C(Cc1ccccc1F)Nc1onc(-c2ccc(F)cc2)c1-c1ccncn1 |  |  | 10% |  |
| O=C(Cc1c(F)cccc1Cl)Nc1onc(-c2ccc(F)cc2)c1-c1ccncn1 |  |  | 16.1% | Cmax [3]: 0.88 ng/mL; half-life [4]: 1120 min; Cmax [5]: 363 ng/mL; Tmax [6]: 4.8 min; AUC(0-inf) [7]: 505 ng·h/mL; bioavailability [11]: < 1%; Tmax [8]: 200 min; half-life [9]: 28.4 min; AUC(0-inf) [10]: 23.7 ng·h/mL |
| Cc1ccc(C)c(CC(=O)Nc2onc(-c3ccc(F)cc3)c2-c2ccncn2)c1 |  |  | 53.9% |  |
| O=C(Cc1ccccc1Cl)Nc1onc(-c2ccc(Cl)cc2)c1-c1ccncn1 |  |  | 96.6% |  |
| O=C(Cc1ccccc1Cl)Nc1onc(-c2ccc(F)cc2F)c1-c1ccncn1 |  |  | 20.4% |  |
| Cc1cccc(-c2noc(NC(=O)Cc3ccccc3Cl)c2-c2ccncn2)c1 |  |  | 21.2% |  |
| Cc1cc(-c2noc(NC(=O)Cc3ccccc3C)c2-c2ccncn2)ccc1F |  |  | 52.6% |  |

The next lines start with results.

| CLint (Liver) | remaining at 0.25 h, 1 µM [1] | remaining at 5 min, 1 µM [2] | Compound | also measured |
| --- | --- | --- | --- | --- |
| 81.8 µL/min/mg | 50.3% | 81.5% | Fc1ccc(-c2n[nH]c(CCCc3ccccc3)c2-c2ccncc2)cc1 |  |
| 40.6 µL/min/mg | 86.2% | 90.4% | O=C(Cc1ccccc1)Nc1[nH]nc(-c2ccc(F)cc2)c1-c1ccncc1 |  |
| 68.1 µL/min/mg | 65% | 84.4% | Cn1nc(NC(=O)Cc2ccccc2)c(-c2ccncc2)c1-c1ccc(F)cc1 |  |
| 31.6 µL/min/mg | 82.5% | 92.4% | CC(=O)Nc1onc(-c2ccc(F)cc2)c1-c1ccncc1 |  |
|  | 10.9% | 39.6% | O=C(Nc1onc(-c2ccc(F)cc2)c1-c1ccncc1)c1ccccc1 |  |
| 91 µL/min/mg | 64.3% | 79.7% | O=C(Cc1ccccc1)Nc1onc(-c2ccc(F)cc2)c1-c1ccncc1 |  |
| 455 µL/min/mg | 27.9% | 32.1% | O=C(CCc1ccccc1)Nc1onc(-c2ccc(F)cc2)c1-c1ccncc1 |  |
| 272 µL/min/mg | 28.5% | 50.7% | O=C(CCCc1ccccc1)Nc1onc(-c2ccc(F)cc2)c1-c1ccncc1 |  |
|  |  | 5.6% | O=C(Cc1ccccc1)Nc1onc(-c2ccc(F)cc2)c1-c1ccncn1 |  |
|  |  | 5.8% | O=C(Cc1ccccc1Cl)Nc1onc(-c2ccc(F)cc2)c1-c1ccncn1 |  |
